Test [1] is filed under the species Ovis aries. Nature of the test: Selectivity ratio of IC50 for ovine COX1 to IC50 for ovine COX2. A digest of the protocol:
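Ratio of COX-1 IC50 to COX-2 IC50. Both IC50s come from concentration−inhibition curves in the ovine enzyme kit assay, with PGF2α (from SnCl2 reduction of PGH2) measured by enzyme immunoassay.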

Test [2] has as its target T1, Prostaglandin G/H synthase 2 (Ovis aries, UniProt P79208).
T1 sequence (P79208 whole entry): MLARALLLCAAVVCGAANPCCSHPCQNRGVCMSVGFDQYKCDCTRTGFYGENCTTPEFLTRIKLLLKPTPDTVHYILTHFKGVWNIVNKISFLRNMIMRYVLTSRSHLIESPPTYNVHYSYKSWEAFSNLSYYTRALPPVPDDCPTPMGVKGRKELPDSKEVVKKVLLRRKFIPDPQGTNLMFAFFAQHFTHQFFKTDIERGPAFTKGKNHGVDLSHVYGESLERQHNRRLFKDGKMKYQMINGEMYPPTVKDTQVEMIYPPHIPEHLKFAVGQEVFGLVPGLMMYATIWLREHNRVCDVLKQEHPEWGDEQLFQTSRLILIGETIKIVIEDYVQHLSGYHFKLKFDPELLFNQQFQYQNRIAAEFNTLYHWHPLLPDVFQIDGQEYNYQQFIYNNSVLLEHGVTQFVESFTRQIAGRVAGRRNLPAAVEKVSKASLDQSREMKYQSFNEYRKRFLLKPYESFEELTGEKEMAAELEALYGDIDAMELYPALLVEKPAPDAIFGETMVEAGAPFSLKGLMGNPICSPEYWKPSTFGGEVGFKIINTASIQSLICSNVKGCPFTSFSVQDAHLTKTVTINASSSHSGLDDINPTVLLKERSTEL
Nature of the test: Inhibition of ovine COX2 assessed as PGF2alpha production by reduction of PGH2 with stannous chloride by enzyme immunoassay. A digest of the protocol:
(§1)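 Ovine COX-1 or COX-2 from screening kit used per manufacturer; arachidonic acid substrate, PGH2 reduced by SnCl2 to PGF2α and read by enzyme immunoassay. DMSO stock solutions. Percent inhibition relative to control incubations; IC50 obtained from concentration−inhibition response curves. Means ± SEM, n = 2−3.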

Test [3] has as its target T2, Prostaglandin G/H synthase 1 (Ovis aries, UniProt P05979).
T2 sequence (P05979 whole entry): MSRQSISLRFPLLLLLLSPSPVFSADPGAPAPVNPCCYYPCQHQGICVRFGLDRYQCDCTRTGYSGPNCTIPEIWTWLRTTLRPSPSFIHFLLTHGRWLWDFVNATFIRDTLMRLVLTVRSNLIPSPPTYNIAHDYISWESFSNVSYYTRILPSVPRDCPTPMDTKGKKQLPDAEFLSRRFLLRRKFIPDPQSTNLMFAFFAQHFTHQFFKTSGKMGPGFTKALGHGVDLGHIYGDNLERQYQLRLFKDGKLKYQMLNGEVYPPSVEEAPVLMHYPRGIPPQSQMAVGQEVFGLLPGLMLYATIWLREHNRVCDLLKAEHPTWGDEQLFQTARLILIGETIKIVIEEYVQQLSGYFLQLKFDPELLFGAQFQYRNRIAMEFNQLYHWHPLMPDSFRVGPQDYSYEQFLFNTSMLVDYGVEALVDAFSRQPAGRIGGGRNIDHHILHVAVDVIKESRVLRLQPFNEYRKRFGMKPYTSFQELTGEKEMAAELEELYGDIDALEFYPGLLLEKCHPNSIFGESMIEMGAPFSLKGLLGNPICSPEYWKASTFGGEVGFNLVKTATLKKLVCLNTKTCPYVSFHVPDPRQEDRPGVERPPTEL
Kind of test: Inhibition of ovine COX1 assessed as PGF2alpha production by reduction of PGH2 with stannous chloride by enzyme immunoassay. A digest of the protocol:
as §1

Test [4] concerns the target T3, Prostaglandin G/H synthase 1 (Ovis aries) (UniProt P05979).
T3 sequence (whole entry): T2 sequence (P05979 whole entry)
Kind of test: Inhibition of ovine COX1 assessed as PGF2alpha production by reduction of PGH2 with stannous chloride at 40 uM by enzyme immunoassay relative to control. A digest of the protocol:
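Ovine COX inhibitor screening kit run per manufacturer. Enzyme converts arachidonic acid to PGH2, which SnCl2 reduces to PGF2α, quantified by enzyme immunoassay. DMSO stocks; final test concentration 40 μM. Percent inhibition calculated against control incubations. Means ± SEM, n = 2−3.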

The test system of test [5] is Rattus norvegicus. Kind of test: Antiinflammatory activity in Sprague-Dawley rat assessed as inhibition of carrageenan-induced paw edema at 50 mg/kg, po administered 1 hr before carrageenan challenge measured after 5 hrs relative to control. It counts as functional. A digest of the protocol:
(§2)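 Female Sprague-Dawley rats (160−180 g), fasted overnight, six per group. Samples suspended in freshly prepared 0.5% hydroxypropyl methyl cellulose, given orally; control group received vehicle (normal saline). 1 h after dosing, 100 μL of 1% carrageenan in saline injected subcutaneously into left hind paw. Paw volume read by plethysmometer before and at 3 and 5 h; edema = final minus basal volume. Mean ± SEM, one-way ANOVA with Dunnett's test versus control.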

In test [6] the test system is Rattus norvegicus. Kind of test: Antiinflammatory activity in Sprague-Dawley rat assessed as inhibition of carrageenan-induced paw edema at 50 mg/kg, po administered 1 hr before carrageenan challenge measured after 3 hrs relative to control. Type of test: functional. The essentials: as §2
The subject of test [7] is Rattus norvegicus. Nature of the test: Antiinflammatory activity in Sprague-Dawley rat assessed as inhibition of carrageenan-induced paw edema at 100 mg/kg, po administered 1 hr before carrageenan challenge measured after 5 hrs relative to control. It counts as functional. The essentials: as §2
Test [8] relates to Rattus norvegicus. Nature of the test: Antiinflammatory activity in Sprague-Dawley rat assessed as inhibition of carrageenan-induced paw edema at 100 mg/kg, po administered 1 hr before carrageenan challenge measured after 3 hrs relative to control. It counts as functional. A digest of the protocol:
as §2

Consider ten compounds from ChEMBL document CHEMBL2407009, “Rotenoids from Boerhaavia diffusa as potential anti-inflammatory agents” (J Nat Prod, 2013).

For the compound `COc1c(O)c(C)c(O)c2c(=O)c3c(oc12)C(OC)Oc1ccccc1-3` (racemic), the Ratio IC50 in test [1] amounted to 1.09. Besides, the figures for the 50% inhibitory concentration (IC50) in test [2] and in test [3] were 31.4 µM and 33.1 µM, respectively. On to `COc1c(O)c(C)c(O)c2c(=O)c3c(oc12)C(O)Oc1ccccc1-3` (racemic), for which the IC50 in test [3] came out at 25.9 µM. On to `O=c1c2c(oc3cc(O)cc(O)c13)C(O)Oc1cc(O)ccc1-2` (racemic), for which, in test [1], the Ratio IC50 was 0.79. Moreover, the results for the IC50 in test [2] and in test [3] were 25.5 µM and 21.7 µM, respectively. For the compound `COC1Oc2ccccc2-c2c1oc1cc(O)cc(O)c1c2=O` (racemic), the inhibition in test [4] worked out at 59.4%. For the compound `COc1cc(O)c2c(=O)c3c(oc2c1)C(O)Oc1c(O)cccc1-3` (racemic), the inhibition in test [4] was found to be 59.9%. Take `COc1cc(O)c2c(c1)O[C@@H]1COc3c(O)cccc3[C@@]1(O)C2=O` (relative stereo): the inhibition in test [4] stood at 47.2%. With `COC1Oc2ccccc2-c2c1oc1cc(O)c(C)c(O)c1c2=O` (centres undefined) [BOERAVINONE A], in test [3], the IC50 came to 32.9 µM. For `Cc1c(O)cc2oc3c(c(=O)c2c1O)-c1ccccc1OC3O` (centres undefined) [BOERAVINONE B], the inhibition in vivo at 50 mg/kg in test [5] was 56.7%; in test [6] it was 48.3%. In test [3], the IC50 is 25 µM. For the compound `Cc1c(O)cc2oc3c(c(=O)c2c1O)-c1ccc(O)cc1OC3O` (centres undefined) [BOERAVINONE E], the concentration for half-maximal inhibition (IC50) in test [3] came to 23.9 µM. In the case of `CC(C)Cc1ccc(C(C)C(=O)O)cc1` (centres undefined) [IBUPROFEN], the inhibition in vivo at 100 mg/kg came to 50.4% in test [7] and 42.7% in test [8]. The inhibition in vivo at 50 mg/kg in test [5] turned out to be 43.5%; in test [6], 35.8%.
